From ChEMBL document CHEMBL3232848, “Design and synthesis of high affinity inhibitors of Plasmodium falciparum and Plasmodium vivax N-myristoyltransferases directed by ligand efficiency dependent lipophilicity (LELP)” (J Med Chem, 2014) come the findings set out here.

Experiment [1] in a line: Inhibition of human N-myristoyltransferase using H-Gly-Ser-Asn-Lys-Ser-Lys-Pro-Lys-NH2 as substrate by CPM fluorescence assay. Summed up:
(§1)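 IC50 values (mean of two or more determinations) were converted to Ki by Cheng–Prusoff using substrate concentration and Km. For PfNMT, Km was 3.64 μM and substrate was 4.00 μM. The human enzyme values refer to HsNMT1.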

Experiment [2] addresses T1, Glycylpeptide N-tetradecanoyltransferase (Plasmodium falciparum (isolate 3D7), UniProt Q8ILW6).
T1 sequence (Q8ILW6 whole entry): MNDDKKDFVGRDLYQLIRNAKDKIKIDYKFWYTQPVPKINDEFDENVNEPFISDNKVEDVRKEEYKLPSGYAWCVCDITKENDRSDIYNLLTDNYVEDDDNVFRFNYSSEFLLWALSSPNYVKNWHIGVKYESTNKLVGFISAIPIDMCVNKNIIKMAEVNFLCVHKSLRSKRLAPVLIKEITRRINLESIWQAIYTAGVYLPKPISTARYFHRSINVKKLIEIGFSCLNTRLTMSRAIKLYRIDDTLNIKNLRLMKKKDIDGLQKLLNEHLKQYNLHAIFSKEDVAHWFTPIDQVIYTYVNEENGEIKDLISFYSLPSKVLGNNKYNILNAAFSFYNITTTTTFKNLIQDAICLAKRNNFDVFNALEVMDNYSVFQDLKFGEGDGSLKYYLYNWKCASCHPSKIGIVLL
The experiment can be described thus: Inhibition of Plasmodium falciparum N-myristoyltransferase by CPM fluorescence assay. Summed up: as §1

The nature of experiment [3]: Inhibition of Plasmodium vivax N-myristoyltransferase by CPM fluorescence assay. Summed up: as §1
The subject of another experiment is Plasmodium falciparum. The experiment can be described thus: Antimicrobial activity against late stage trophozoite form of Plasmodium falciparum 3D7 infected in RBCs after 48 hrs by SYBR green viability assay. It counts as functional, organism-based. To be noted: 3D7, 96 h, in the assay text read “after 96 hrs” for “after 48 hrs”. The method in brief: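 Synchronous 3D7 late trophozoites (33–36 h) were used at 0.1–0.2% parasitemia and 2% hematocrit in washed, buffy-coat-free RBCs, in RPMI 1640 with Albumax, gentamycin and L-glutamine. Seven dilutions from 10.0 to 0.014 μM were run in duplicate at 37 °C under 5% CO2, 5% O2, 90% N2. Drug was replaced at 48 h and incubation continued to 96 h. Read-out was SYBR Green I in saponin/Triton lysis buffer, then fluorescence converted to % growth.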

Experiment [4] in a line: Selectivity ratio of Ki for human N-myristoyltransferase to Ki for Plasmodium falciparum N-myristoyltransferase.
The nature of experiment [5]: Selectivity ratio of Ki for human N-myristoyltransferase to Ki for Plasmodium vivax N-myristoyltransferase.

A value given as a limit tells only on which side of the number the result lay.

What is called Ki is a measure of affinity in units of concentration, obtained from inhibition or displacement. A high value points to a looser hold on the target. Regarding `Cc1nn(C)c(C)c1CCc1nnc(-c2sc3ccccc3c2OC2CCNCC2)o1`, the figures for the Ki in experiment [1], in experiment [2] and in experiment [3] were 824 nM, 124 nM and 32 nM, respectively.
The matching figures for `CC(c1ccccc1)c1nnc(-c2sc3ccccc3c2OC2CCNCC2)o1` (racemic): 2070 nM, 334 nM and 77 nM.
What is called EC50 is the midpoint of the concentration-response curve. A higher EC50 goes with a need for much substance. `O=C(OCCc1ccccc1)c1sc2ccccc2c1OC1CCNCC1`: the results for the Ki in experiment [1], in experiment [2] and in experiment [3] were 10400 nM, 677 nM and 72 nM, respectively. The compound further came in with a concentration for a half-maximal effect (EC50) in the experiment with Plasmodium falciparum of 5600 nM.
In the case of `O=C(NCCOc1ccccc1)c1sc2ccccc2c1OC1CCNCC1`, the inhibition constant (Ki) was > 100000 nM in experiment [1], > 10000 nM in experiment [2] and 2210 nM in experiment [3].
Regarding `Clc1cccc(Cc2noc(-c3sc4ccccc4c3OC3CCNCC3)n2)c1`, the values for the Ki in experiment [1], in experiment [2] and in experiment [3] were 871 nM, 163 nM and 58 nM, respectively. The compound further had an EC50 in the experiment with Plasmodium falciparum of 1210 nM.
For the compound `Cc1n[nH]c(C)c1CCc1nnc(-c2sc3ccccc3c2OC2CCNCC2)o1`, the Ki in experiment [1] turned out to be 2250 nM; in experiment [2], 226 nM.
Consider `O=C(OCCCc1ccccc1)c1sc2ccccc2c1OC1CCNCC1`, for which the Ki in experiment [1] was 1160 nM; in experiment [2] it was 3970 nM; in experiment [3], 66 nM.
For the compound `COC(c1ccccc1)c1nnc(-c2sc3ccccc3c2OC2CCNCC2)o1` (racemic), the inhibition constant Ki was 3950 nM in experiment [1], 212 nM in experiment [2] and 81 nM in experiment [3].
For `Cc1n[nH]c(C)c1Cc1nnc(-c2sc3ccccc3c2OC2CCNCC2)o1`, the Ki was 1540 nM in experiment [1], 55 nM in experiment [2] and 75 nM in experiment [3]. In addition, the EC50 with Plasmodium falciparum came out at 2010 nM. The Ratio Ki in experiment [4] was 30.
As for `OC(c1ccccc1)c1nnc(-c2sc3ccccc3c2OC2CCNCC2)o1` (racemic), the Ki in experiment [1] is 2450 nM; in experiment [2], 125 nM; in experiment [3] it was 35 nM. The compound also had a concentration for a half-maximal effect (EC50) in the experiment with Plasmodium falciparum of 7340 nM.
On to `FC(F)(c1ccccc1)c1nnc(-c2sc3ccccc3c2OC2CCNCC2)o1`, for which the Ki turned out to be 2770 nM in experiment [1], 391 nM in experiment [2] and 182 nM in experiment [3].
Take `O=C(NCCCc1ccccc1)c1sc2ccccc2c1OC1CCNCC1`: the Ki in experiment [1] is > 100000 nM; in experiment [2], > 10000 nM; in experiment [3], 2530 nM.
Regarding `COc1cccc(Cc2nc(-c3sc4ccccc4c3OC3CCNCC3)no2)c1`, the Ki in experiment [1] is 100 nM; in experiment [2] it was 50 nM; in experiment [3] it was 6 nM. The EC50 in the experiment with Plasmodium falciparum was 3260 nM.
As to `Cc1noc(C)c1Cc1nnc(-c2sc3ccccc3c2OC2CCNCC2)o1`, the Ki amounted to 1050 nM in experiment [1], 113 nM in experiment [2] and 38 nM in experiment [3]. This compound gave an EC50 in the experiment with Plasmodium falciparum of 5020 nM. Further, the Ratio Ki in experiment [4] came to 8.
For `Cc1noc(C)c1CCc1nnc(-c2sc3ccccc3c2OC2CCNCC2)o1`, the Ki in experiment [1] came out at 709 nM; in experiment [2] it was 186 nM; in experiment [3], 47 nM.
For the compound `c1ccc(Cc2n[nH]c(-c3sc4ccccc4c3OC3CCNCC3)n2)cc1`, the figures for the Ki in experiment [1], in experiment [2] and in experiment [3] were 893 nM, 270 nM and 71 nM, respectively.
Regarding `c1ccc(C(c2ccccc2)c2nnc(-c3sc4ccccc4c3OC3CCNCC3)o2)cc1`, the Ki in experiment [1] was determined as 1920 nM; in experiment [2], 465 nM; in experiment [3], 142 nM.
As for `COc1cc(CCOC(=O)c2sc3ccccc3c2OC2CCNCC2)cc(OC)c1`, the Ki stood at 31 nM in experiment [1], 26 nM in experiment [2] and 9 nM in experiment [3]. This compound yielded an EC50 in the experiment with Plasmodium falciparum of 1410 nM.
Consider `c1ccc(Cc2nc(-c3sc4ccccc4c3OC3CCNCC3)no2)cc1`, for which the Ki in experiment [1] was 1190 nM; in experiment [2], 120 nM; in experiment [3], 13 nM.
With `COc1cc(Cc2noc(-c3sc4ccccc4c3OC3CCNCC3)n2)cc(OC)c1`, the Ki in experiment [1] came out at 207 nM; in experiment [2] it was 15 nM; in experiment [3] it was 5 nM. In the experiment with Plasmodium falciparum, this compound gave an EC50 of 2490 nM.
The matching figures for `COc1cccc(CCOC(=O)c2sc3ccccc3c2OC2CCNCC2)c1`: 2200 nM, 120 nM, 59 nM and 4200 nM.
For `COc1cccc(Cc2nnc(-c3sc4ccccc4c3OC3CCNCC3)o2)c1`, the results for the Ki in experiment [1], in experiment [2] and in experiment [3] were 428 nM, 33 nM and 18 nM, respectively. The compound also had an EC50 in the experiment on Plasmodium falciparum of 5500 nM. For the same compound, the Ratio Ki in experiment [4] stood at 13; in experiment [5], 24.
Turning to `O=C(NCCc1ccccc1)c1sc2ccccc2c1OC1CCNCC1`, the figures for the Ki in experiment [1], in experiment [2] and in experiment [3] were > 100000 nM, > 10000 nM and 3780 nM, respectively.
The matching figures for `O=C(OCCOc1ccccc1)c1sc2ccccc2c1OC1CCNCC1`: 1870 nM, 1130 nM and 123 nM.
For `c1ccc(Cc2nnc(-c3sc4ccccc4c3OC3CCNCC3)o2)cc1`, the Ki in experiment [1] stood at 1370 nM; in experiment [2], 77 nM; in experiment [3] it was 39 nM. The compound also registered an EC50 with Plasmodium falciparum of 9500 nM.
Take `c1ccc(C2(c3nnc(-c4sc5ccccc5c4OC4CCNCC4)o3)CC2)cc1`: the Ki stood at 976 nM in experiment [1], 98 nM in experiment [2] and 34 nM in experiment [3].
On to `c1ccc(CCc2noc(-c3sc4ccccc4c3OC3CCNCC3)n2)cc1`, for which the figures for the Ki in experiment [1], in experiment [2] and in experiment [3] were 1540 nM, 247 nM and 57 nM, respectively. In addition, the midpoint of the response with Plasmodium falciparum, the EC50, lay at 3790 nM.
The like results for `COc1cc(Cc2nc(-c3sc4ccccc4c3OC3CCNCC3)no2)cc(OC)c1` were, in that order, 50 nM, 15 nM, 8 nM and 3500 nM.
`CC(C)(c1ccccc1)c1nnc(-c2sc3ccccc3c2OC2CCNCC2)o1`: the Ki is 1550 nM in experiment [1], 152 nM in experiment [2] and 32 nM in experiment [3].
In the case of `c1ccc(Cc2noc(-c3sc4ccccc4c3OC3CCNCC3)n2)cc1`, the inhibition constant (Ki) in experiment [1] was found to be 788 nM; in experiment [2] it was 71 nM; in experiment [3] it was 16 nM. In the experiment with Plasmodium falciparum, this compound showed an EC50 of 2300 nM.
The matching figures for `COc1cccc(Cc2noc(-c3sc4ccccc4c3OC3CCNCC3)n2)c1`: 192 nM, 51 nM, 8 nM and 1450 nM.
